# LMPTP block: LMPTP phosphatase inhibitors, primary screen, biochemical, fluorescence intensity, uHTS; Low molecular weight phosphotyrosine protein phosphatase (Homo sapiens), P24666; recombinant LMPTP-A, OMFP fluorogenic substrate; inhibition, % at 20 µM; actives 0.22% (n = 360,000); AID 651560, 2012;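 active = compounds that cut the enzyme signal by at least half of the control window in the single-dose screen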;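 also: plate controls were DMSO wells with enzyme plus substrate for no effect and substrate without enzyme for full effect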
# Target sequence (P24666 whole entry, looked up): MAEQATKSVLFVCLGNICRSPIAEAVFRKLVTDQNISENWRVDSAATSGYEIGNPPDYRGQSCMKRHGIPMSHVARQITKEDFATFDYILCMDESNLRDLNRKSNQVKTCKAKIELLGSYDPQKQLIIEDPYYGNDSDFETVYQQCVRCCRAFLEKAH
#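 Test system – LMPTP-A phosphatase enzyme · Quantity – 0.625 nM LMPTP-A final · Reagent – OMFP substrate, 400 µM final · Dosing – one test concentration per compound, 20 µM, with 3% DMSO overall · Timing – 50 min enzyme reaction at room temperature, protected from light · Detection – fluorescence intensity · Controls – substrate-only low control, DMSO enzyme-plus-substrate high control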
# SUMO1 PPI mod: modulators of SUMO1 protein-protein interactions, primary screen, biochemical, uHTS | Small ubiquitin-related modifier 1 (Homo sapiens), P63165 | SUMO1 binding to a labelled peptide, TR-FRET, 1 h | inhibition, % at 20 µM | actives 0.33% (n = 360,000) | AID 602429, 2012; in the data active = inhibition above about 37%
# Target sequence (P63165 whole entry, looked up): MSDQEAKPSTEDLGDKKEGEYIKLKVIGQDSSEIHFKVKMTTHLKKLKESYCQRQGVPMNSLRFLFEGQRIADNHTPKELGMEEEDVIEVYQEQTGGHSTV
# DNMT1 inh: human DNMT1 methyltransferase inhibitors, primary screen, biochemical, molecular beacon, fluorescence, HinP1I cleavage, uHTS. DNA (cytosine-5)-methyltransferase 1 (Homo sapiens), P26358. inhibition (reported as % activation of signal), % at 10 µM. actives 0.83% (n = 360,000). AID 588458, 2011; in the data active = inhibition above about 50%
# STEP block: STEP phosphatase inhibitors, primary screen, biochemical, fluorescence intensity, uHTS; recombinant STEP, OMFP fluorogenic substrate; Tyrosine-protein phosphatase non-receptor type 5 (Homo sapiens), P54829; inhibition, % at 20 µM; actives 0.25% (n = 360,000);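 active = inhibition at 20 µM, scaled per plate between control wells, above about 37%, limit read from the data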;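 also: 0% = DMSO with enzyme and substrate and 100% = substrate only without enzyme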
#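 Test system: STEP tyrosine phosphatase / Reagent: OMFP at 25 µM / Doses: 20 µM, 1% DMSO / Read-out: percent inhibition scaled to no-enzyme and uninhibited-enzyme controls, plate-pattern corrected / Detection: FITC-channel fluorescence of OMFP product / Medium: Bis-Tris buffer pH 6.0, 2.5 mM DTT, 0.005% Tween 20 / Schedule: 20 min at room temperature, dark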
# SUMO HTRF inh: inhibitors of in vitro SUMOylation cascade, primary screen, biochemical, HTRF, uHTS; HTRF SUMOylation assay, SAE1/SAE2 + UBC9; inhibition, % at 35 µM; actives 0.36% (n = 290,000); in the data active = inhibition above about 50%, passing the limit was not always enough
# Scp1 inh: Scp-1 phosphatase inhibitors, primary screen, biochemical, colorimetric, uHTS; actives 0.88% (n = 340,000); Carboxy-terminal domain RNA polymerase II polypeptide A small phosphatase 1 (Homo …; inhibition, % at 20 µM; Recombinant Scp1, phosphopeptide, malachite green phosphate absorbance;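 active = inhibition above about 50% at 20 µM, limit read from the data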;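 also: plate controls were DMSO wells with enzyme for no effect and wells lacking enzyme for full effect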
# Target sequence (Q9GZU7 76-261 limits assumed): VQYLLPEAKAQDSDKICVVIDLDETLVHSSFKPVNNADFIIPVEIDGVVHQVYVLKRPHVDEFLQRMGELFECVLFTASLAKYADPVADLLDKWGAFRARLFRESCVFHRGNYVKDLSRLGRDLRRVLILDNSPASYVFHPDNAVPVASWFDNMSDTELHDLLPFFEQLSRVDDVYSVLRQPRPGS
#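 Incubation: 45 min enzyme reaction at room temperature / System: truncated SCP-1 phosphatase (76-261aa) / Reagent: Phospho 17-mer peptide substrate / Buffer or medium: Acidic Tris acetate buffer with magnesium and detergent / Signal: absorbance at 630 nm / Doses: one concentration, 20 µM, with 1.0% DMSO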
# * hit, by the source's call; . = not tested or not shown. In the library only some 1.9% were active in any assay of this set; here they are far more common.
SMILES,LMPTP block,SUMO1 PPI mod,DNMT1 inh,STEP block,SUMO HTRF inh,Scp1 inh
O=C(CCN1C(=O)/C(=C/c2cccs2)SC1=S)Nc1cccc(C(=O)O)c1,1,-2,2,5,17,36
O=C1[C@H]2[C@@H]3CCN1CCC[C@@H]2C=C[C@@H]3c1ccc(Br)cc1,0,4,.,.,.,.
CCOC(=S)N/C(=N\S(=O)(=O)c1ccc(C)cc1)c1ccccc1,2,-1,-2,4,-7,-11
Nc1c(C(=O)Nc2ccccc2)sc2nc(-c3cccnc3)ccc12,.,.,.,.,30,.
CC1(C)CC(=NOC(=O)c2ccccc2)CC(C)(C)N1O,-1,1,3,-1,-3,-3
CC(C)(C)NC(=O)c1ccc(NC(=O)CSc2ccccc2)cc1,-1,-1,0,-2,-6,-6
O=c1c2ccccc2sn1-c1ccc(F)cc1,-2,3,1,2,.,81*
Cc1nc(N)nc(N)c1CCCc1ccc(Cl)c(Cl)c1,64*,-3,3,0,.,-7
O=C1CSC(c2cn(-c3ccccc3)nc2-c2cc3ccccc3oc2=O)N1Cc1ccccc1 (stereo not drawn),3,55*,-7,6,9,-18
O=S(=O)(Nc1ccc(O)c2ncccc12)c1ccccc1F,25,30,59*,3,.,.
COc1cc2c(oc(=O)c3cc(C)cc(OC)c32)c2c(C3OC(C)C(O)C(C)(O)C3O)ccc(O)c12 (stereo not drawn),2,-8,63*,1,.,10
CC1CCCN(c2nc3ccccc3nc2C(C#N)S(=O)(=O)c2ccccc2)C1 (stereo not drawn),-1,1,-10,-21,50*,-8
CCn1cc(C(=O)O)c(=O)c2cc(F)c(N3CCN(C(=S)NC(=O)c4c(OC)cccc4OC)CC3)cc21,65*,6,0,5,11,-5
COc1ccc(OC)c(-n2c(N)c(C(=O)NCC3CCCO3)c3nc4ccccc4nc32)c1 (stereo not drawn),3,-3,-16,1,20,-5
O=Cc1cccn1-c1c(C(=O)O)cnn1-c1ccccc1,-1,42*,0,-1,17,6
FC(F)(F)c1cccc(Oc2cc(C(F)(F)F)nc(-c3ccccn3)n2)c1,1,54*,1,2,-19,-10
N#Cc1cccc(S(=O)(=O)NCC(=O)OCC(=O)NCc2ccccc2)c1,-1,0,0,-2,.,-2
CCOc1ccc(S(=O)(=O)Nc2cc(NS(=O)(=O)c3ccc(OCC)cc3)cc(C(=O)O)c2)cc1,16,17,32,1,.,55*
CCc1nc(N)nc(N)c1-c1ccc(N(C)Cc2ccccc2)c([N+](=O)[O-])c1,79*,-19,-10,0,.,0
Cc1cc(=O)oc2cc(OCC(=O)c3ccccc3)ccc12,0,5,-2,1,19,-12
COCCN1C(=O)Cc2c1nc(N)c1c(N)nc(N3CCN(c4ccc(F)cc4)CC3)c(C#N)c21,12,4,-22,9,93*,-8
Cc1ccc(NC(=O)c2nc[nH]c2C(=O)NCCCCCCNC(=O)c2[nH]cnc2C(=O)Nc2ccc(C)cc2)cc1,1,3,28,-4,.,-14
COc1ccccc1CNC(=O)COC(=O)c1cnccn1,-1,-1,0,2,18,43
Cc1cccnc1NC(=O)CCc1nnc2ccc(NCc3ccco3)nn12,0,8,7,1,16,22
O=C(/C=C/c1ccco1)NC(=S)Nc1cccc(-c2nc3ccccc3s2)c1,5,23,32,-1,.,-14
CCc1ccc(C(O)c2ncc(-c3ccc4ccccc4c3)[nH]2)cc1 (stereo not drawn),0,-4,61*,-2,.,.

# High-throughput results: PubChem BioAssay, Sanford-Burnham Center for Chemical Genomics
